In ChEMBL document CHEMBL1143603, “Identification and characterization of novel benzil (diphenylethane-1,2-dione) analogues as inhibitors of mammalian carboxylesterases” (J Med Chem, 2005):
Blank lines part the entries; values can stand above or below the molecule they belong to.

Experiments:
Cholinesterase = Cholinesterase (Homo sapiens, UniProt P06276); assay: Inhibition constant against human Butyrylcholinesterase (hBuChE) using butyrylthiocholine (BuTCh) as substrate
Cocaine esterase = biological target: T1, Cocaine esterase (Homo sapiens, UniProt O00748); assay: Inhibition constant against human intestinal carboxylesterase 2 (hiCE) using nitrophenyl acetate (o-NPA) as substrate
T1 sequence (O00748 whole entry): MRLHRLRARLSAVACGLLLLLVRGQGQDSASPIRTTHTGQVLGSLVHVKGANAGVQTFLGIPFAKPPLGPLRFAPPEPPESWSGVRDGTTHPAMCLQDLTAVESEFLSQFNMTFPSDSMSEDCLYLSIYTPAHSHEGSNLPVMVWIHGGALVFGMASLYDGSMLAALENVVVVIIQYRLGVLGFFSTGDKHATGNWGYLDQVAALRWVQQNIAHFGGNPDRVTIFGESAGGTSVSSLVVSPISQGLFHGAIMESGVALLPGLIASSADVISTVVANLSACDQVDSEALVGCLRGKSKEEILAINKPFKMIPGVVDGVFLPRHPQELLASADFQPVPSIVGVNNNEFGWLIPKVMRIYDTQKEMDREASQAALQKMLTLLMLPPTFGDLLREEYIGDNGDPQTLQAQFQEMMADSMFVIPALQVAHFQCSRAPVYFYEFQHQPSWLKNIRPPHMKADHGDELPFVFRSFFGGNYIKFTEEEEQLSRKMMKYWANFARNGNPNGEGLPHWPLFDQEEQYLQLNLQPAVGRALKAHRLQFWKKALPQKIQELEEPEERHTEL

Liver carboxylesterase 1 [1] = biological target: T2, Liver carboxylesterase 1 (Oryctolagus cuniculus, UniProt P12337); assay: Inhibition constant against rabbit liver carboxylesterase (rCE) using nitrophenyl acetate (o-NPA) as substrate
T2 sequence (P12337 whole entry): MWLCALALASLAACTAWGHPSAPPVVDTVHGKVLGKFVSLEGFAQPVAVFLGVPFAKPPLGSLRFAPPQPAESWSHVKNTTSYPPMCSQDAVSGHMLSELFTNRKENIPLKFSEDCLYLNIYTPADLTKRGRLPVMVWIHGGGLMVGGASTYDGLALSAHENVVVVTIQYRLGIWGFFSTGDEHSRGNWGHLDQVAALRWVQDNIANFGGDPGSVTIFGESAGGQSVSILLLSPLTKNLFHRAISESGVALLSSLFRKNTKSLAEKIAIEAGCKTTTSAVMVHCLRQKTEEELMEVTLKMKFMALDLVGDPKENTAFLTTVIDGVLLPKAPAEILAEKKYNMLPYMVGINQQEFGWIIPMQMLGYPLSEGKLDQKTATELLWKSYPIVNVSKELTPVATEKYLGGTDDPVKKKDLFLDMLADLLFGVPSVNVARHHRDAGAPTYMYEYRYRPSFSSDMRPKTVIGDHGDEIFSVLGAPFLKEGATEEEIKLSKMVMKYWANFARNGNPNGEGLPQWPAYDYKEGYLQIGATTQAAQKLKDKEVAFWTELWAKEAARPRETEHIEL
Summary of the method: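 Pure rCE prepared per earlier work. Spectrophotometric multiwell assay with 3mM o-NPA. Inhibitor and substrate were dispensed first, then enzyme was added. A420 was read every 15 s for 5 min and compared with no-inhibitor wells. Inhibitor range started at 1 pM. Duplicates, with 50 µM BNPP and DMSO/no-enzyme controls. Ki came from a partially competitive inhibition equation fit.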

Acetylcholinesterase = Acetylcholinesterase (Homo sapiens, UniProt P22303); assay: Inhibition constant against human Acetylcholinesterase (hAcChE) using acetylthiocholine (AcTCh) as substrate
Liver carboxylesterase 1 [2] = biological target: T3, Liver carboxylesterase 1 (Homo sapiens, UniProt P23141); assay: Inhibition constant against human liver carboxylesterase 1 (hCE1) using nitrophenyl acetate (o-NPA) as substrate
T3 sequence (P23141 whole entry): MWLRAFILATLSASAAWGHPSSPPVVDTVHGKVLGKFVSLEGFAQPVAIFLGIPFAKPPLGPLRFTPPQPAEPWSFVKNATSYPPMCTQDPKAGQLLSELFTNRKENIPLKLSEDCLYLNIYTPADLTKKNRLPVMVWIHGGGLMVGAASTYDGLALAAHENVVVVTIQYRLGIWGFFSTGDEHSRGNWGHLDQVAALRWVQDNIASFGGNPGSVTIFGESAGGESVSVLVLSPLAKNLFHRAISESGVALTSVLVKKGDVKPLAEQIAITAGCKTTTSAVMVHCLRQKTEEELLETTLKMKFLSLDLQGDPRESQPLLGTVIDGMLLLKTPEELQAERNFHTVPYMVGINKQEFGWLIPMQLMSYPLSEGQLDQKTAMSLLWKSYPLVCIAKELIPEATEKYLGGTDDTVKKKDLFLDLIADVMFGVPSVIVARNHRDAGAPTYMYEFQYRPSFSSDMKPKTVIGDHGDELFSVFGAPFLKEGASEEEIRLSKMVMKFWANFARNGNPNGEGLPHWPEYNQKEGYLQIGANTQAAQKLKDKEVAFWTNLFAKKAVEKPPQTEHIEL

Chain of Cholinesterase (P06276 whole entry): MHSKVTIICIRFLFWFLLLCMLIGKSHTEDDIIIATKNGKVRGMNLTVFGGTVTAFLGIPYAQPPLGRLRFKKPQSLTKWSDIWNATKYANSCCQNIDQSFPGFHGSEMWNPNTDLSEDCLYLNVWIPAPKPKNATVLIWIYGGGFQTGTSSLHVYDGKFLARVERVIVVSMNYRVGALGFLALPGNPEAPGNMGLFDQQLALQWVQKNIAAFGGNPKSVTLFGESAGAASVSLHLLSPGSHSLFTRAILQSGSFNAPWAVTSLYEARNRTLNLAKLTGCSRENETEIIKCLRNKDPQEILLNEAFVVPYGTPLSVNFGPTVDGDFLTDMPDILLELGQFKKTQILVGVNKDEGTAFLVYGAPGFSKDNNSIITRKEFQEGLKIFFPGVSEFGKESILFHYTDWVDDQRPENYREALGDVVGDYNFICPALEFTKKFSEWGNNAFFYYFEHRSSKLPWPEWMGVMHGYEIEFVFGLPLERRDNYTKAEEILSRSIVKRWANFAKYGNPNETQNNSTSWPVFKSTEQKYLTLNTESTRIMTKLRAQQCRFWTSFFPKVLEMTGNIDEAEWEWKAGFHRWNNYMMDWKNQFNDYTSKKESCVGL
Chain of Acetylcholinesterase (P22303 whole entry): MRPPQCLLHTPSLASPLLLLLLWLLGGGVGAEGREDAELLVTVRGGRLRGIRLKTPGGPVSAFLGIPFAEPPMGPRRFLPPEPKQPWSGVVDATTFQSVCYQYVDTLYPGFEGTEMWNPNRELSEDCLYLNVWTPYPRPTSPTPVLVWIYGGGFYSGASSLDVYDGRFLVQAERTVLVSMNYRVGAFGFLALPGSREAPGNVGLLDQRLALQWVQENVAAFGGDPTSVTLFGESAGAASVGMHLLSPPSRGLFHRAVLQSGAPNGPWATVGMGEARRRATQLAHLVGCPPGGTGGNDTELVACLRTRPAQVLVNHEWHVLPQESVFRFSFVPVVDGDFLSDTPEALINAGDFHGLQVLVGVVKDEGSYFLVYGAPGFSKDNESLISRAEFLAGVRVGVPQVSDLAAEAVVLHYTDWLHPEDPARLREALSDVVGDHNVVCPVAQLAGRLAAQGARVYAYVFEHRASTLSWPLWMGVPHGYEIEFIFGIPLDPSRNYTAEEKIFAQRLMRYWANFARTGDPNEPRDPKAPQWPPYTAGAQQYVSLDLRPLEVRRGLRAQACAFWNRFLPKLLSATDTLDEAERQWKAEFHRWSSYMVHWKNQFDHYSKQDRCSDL

SMILES: CC(=O)CCC(=O)c1ccccc1
Ki (Cholinesterase): > 100 µM
Ki (Cocaine esterase): > 100 µM
Ki (Liver carboxylesterase 1 [1]): > 100 µM
Ki (Acetylcholinesterase): > 100 µM
Ki (Liver carboxylesterase 1 [2]): > 100 µM

SMILES: O=C1CCCC(=O)C1
Ki (Cholinesterase): > 100 µM
Ki (Cocaine esterase): > 100 µM
Ki (Liver carboxylesterase 1 [1]): > 100 µM
Ki (Acetylcholinesterase): > 100 µM
Ki (Liver carboxylesterase 1 [2]): > 100 µM

SMILES: CCCCC(=O)C(C)=O
Ki (Cholinesterase): > 100 µM
Ki (Cocaine esterase): > 100 µM
Ki (Liver carboxylesterase 1 [1]): > 100 µM
Ki (Acetylcholinesterase): > 100 µM
Ki (Liver carboxylesterase 1 [2]): 16.9 µM

SMILES: O=C1C(=O)C(Cl)=C(Cl)C(Cl)=C1Cl
Ki (Cholinesterase): 3.2 µM
Ki (Cocaine esterase): 0.875 µM
Ki (Liver carboxylesterase 1 [1]): 1.03 µM
Ki (Acetylcholinesterase): 1.67 µM
Ki (Liver carboxylesterase 1 [2]): 5.44 µM

SMILES: COC(OC)(C(=O)c1ccccc1)c1ccccc1
Ki (Cholinesterase): > 100 µM
Ki (Cocaine esterase): > 100 µM
Ki (Liver carboxylesterase 1 [1]): > 100 µM
Ki (Acetylcholinesterase): > 100 µM
Ki (Liver carboxylesterase 1 [2]): 15.3 µM

SMILES: O=S(=O)(Cc1ccccc1)Cc1ccccc1
Ki (Cholinesterase): > 100 µM
Ki (Cocaine esterase): > 100 µM
Ki (Liver carboxylesterase 1 [1]): > 100 µM
Ki (Acetylcholinesterase): > 100 µM
Ki (Liver carboxylesterase 1 [2]): > 100 µM

SMILES: CC(C)(C)C1=CC(=O)C(=O)C(C(C)(C)C)=C1
Ki (Cholinesterase): > 100 µM
Ki (Cocaine esterase): 1.35 µM
Ki (Liver carboxylesterase 1 [1]): 0.736 µM
Ki (Acetylcholinesterase): > 100 µM
Ki (Liver carboxylesterase 1 [2]): 0.0886 µM

SMILES: OC(c1ccccc1)C(O)c1ccccc1 (centres undefined)
Ki (Cholinesterase): > 100 µM
Ki (Cocaine esterase): > 100 µM
Ki (Liver carboxylesterase 1 [1]): > 100 µM
Ki (Acetylcholinesterase): > 100 µM
Ki (Liver carboxylesterase 1 [2]): > 100 µM

SMILES: COc1ccc(C(=O)C(O)c2ccc(OC)cc2)cc1 (centres undefined)
Ki (Cholinesterase): > 100 µM
Ki (Cocaine esterase): > 100 µM
Ki (Liver carboxylesterase 1 [1]): 13.9 µM
Ki (Acetylcholinesterase): > 100 µM
Ki (Liver carboxylesterase 1 [2]): > 100 µM

SMILES: CC1CCC(=O)C1=O (centres undefined)
Ki (Cholinesterase): > 100 µM
Ki (Cocaine esterase): > 100 µM
Ki (Liver carboxylesterase 1 [1]): 15.7 µM
Ki (Acetylcholinesterase): > 100 µM
Ki (Liver carboxylesterase 1 [2]): > 100 µM

SMILES: Oc1nc2cc(Cl)c(Cl)cc2nc1O [2,3-DIHYDROXY-6,7-DICHLOROQUINOXALINE]
Ki (Cholinesterase): > 100 µM
Ki (Cocaine esterase): > 100 µM
Ki (Liver carboxylesterase 1 [1]): > 100 µM
Ki (Acetylcholinesterase): > 100 µM
Ki (Liver carboxylesterase 1 [2]): > 100 µM

SMILES: CCC(=O)C(C)=O [2,3-PENTANEDIONE]
Ki (Cholinesterase): > 100 µM
Ki (Cocaine esterase): > 100 µM
Ki (Liver carboxylesterase 1 [1]): > 100 µM
Ki (Acetylcholinesterase): > 100 µM
Ki (Liver carboxylesterase 1 [2]): > 100 µM

Ki (Liver carboxylesterase 1 [1]): > 100 µM
SMILES: O=C(c1ccccc1)C(O)c1ccccc1 (centres undefined) [BENZOIN]

SMILES: O=C(c1ccccc1)c1ccccc1 [BENZOPHENONE]
Ki (Cholinesterase): > 100 µM
Ki (Cocaine esterase): > 100 µM
Ki (Liver carboxylesterase 1 [1]): > 100 µM
Ki (Liver carboxylesterase 1 [2]): > 100 µM

SMILES: O=C1C=CC(=O)C=C1 [BENZOQUINONE]
Ki (Cholinesterase): 2.05 µM
Ki (Cocaine esterase): > 100 µM
Ki (Liver carboxylesterase 1 [1]): > 100 µM
Ki (Acetylcholinesterase): 0.955 µM
Ki (Liver carboxylesterase 1 [2]): > 100 µM

SMILES: O=S(=O)(Cc1ccccc1)c1ccccc1 [BENZYLSULFONYLBENZENE]
Ki (Cholinesterase): > 100 µM
Ki (Cocaine esterase): > 100 µM
Ki (Liver carboxylesterase 1 [1]): > 100 µM
Ki (Acetylcholinesterase): > 100 µM
Ki (Liver carboxylesterase 1 [2]): > 100 µM

SMILES: CC(=O)C(C)=O [BUTANEDIONE]
Ki (Cholinesterase): > 100 µM
Ki (Cocaine esterase): > 100 µM
Ki (Liver carboxylesterase 1 [1]): > 100 µM
Ki (Acetylcholinesterase): > 100 µM
Ki (Liver carboxylesterase 1 [2]): > 100 µM

SMILES: O=C1C(Cl)=C(Cl)C(=O)C(Cl)=C1Cl [CHLORANIL]
Ki (Cholinesterase): 0.268 µM
Ki (Liver carboxylesterase 1 [1]): 0.0548 µM
Ki (Acetylcholinesterase): 0.163 µM
Ki (Liver carboxylesterase 1 [2]): 0.0839 µM

SMILES: O=C(CC(=O)c1ccccc1)c1ccccc1 [DIBENZOYLMETHANE]
Ki (Cholinesterase): > 100 µM
Ki (Cocaine esterase): > 100 µM
Ki (Liver carboxylesterase 1 [1]): 3.95 µM
Ki (Acetylcholinesterase): > 100 µM
Ki (Liver carboxylesterase 1 [2]): 26 µM
